Experiments:
Format in all cases: functional
OVCAR-8 = assay: Growth inhibition of human OVCAR8 cells after 48 hrs; settings: OVCAR-8, 48 h
Summary of the method: (§1)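 NCI ~60-line screen. Cells were grown in RPMI 1640 with 5% FBS and 2 mM L-glutamine and plated at 5000–40000 cells/well. After a 24 h preincubation, five drug concentrations from DMSO stocks were added for 48 h at 37 °C. Cells were TCA-fixed, stained with SRB and read at 515 nm. GI50 was taken from time-zero and control absorbances and reported as pGI50.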

UACC-257 = assay: Growth inhibition of human UACC257 cells after 48 hrs; settings: UACC-257, 48 h
Summary of the method: (§2)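 NCI 60-line screen: cells in RPMI 1640 with 5% FBS and 2 mM L-glutamine, plated at 5000–40000 cells/well, grown 24 h (37 °C, 5% CO₂), then exposed to five 10-fold or ½-log dilutions (DMSO stock) for 48 h. Fixed with TCA (final 10% for adherent cells, 16% for suspension cells), then SRB stained with absorbance at 515 nm. GI50 from percentage growth relative to time-zero and control wells.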

CAKI-1 = assay: Growth inhibition of human CAKI1 cells after 48 hrs; settings: CAKI-1, 48 h; summary of the method: as §1
BT-549 = assay: Growth inhibition of human BT549 cells after 48 hrs; settings: BT-549, 48 h; summary of the method: as §1
EKVX = assay: Growth inhibition of human EKVX cells after 48 hrs; summary of the method: as §1
T47D = assay: Growth inhibition of human T47D cells after 48 hrs; summary of the method: as §2
SNB-75 = assay: Growth inhibition of human SNB75 cells after 48 hrs; settings: SNB-75, 48 h; summary of the method: as §2
M14 = assay: Growth inhibition of human M14 cells after 48 hrs; settings: M14, 48 h; summary of the method: as §1
MDA-MB-435 = assay: Growth inhibition of human MDA-MB435 cells after 48 hrs; settings: MDA-MB-435, 48 h; summary of the method: as §1
KM12 = assay: Growth inhibition of human KM12 cells after 48 hrs; settings: KM12, 48 h; summary of the method: as §1
MOLT-4 = assay: Growth inhibition of human MOLT4 cells after 48 hrs; settings: MOLT-4, 48 h; summary of the method: as §1
NCI-H460 [1] = assay: Growth inhibition of human NCI-H460 cells after 48 hrs; settings: NCI-H460, 48 h; summary of the method: as §1
SR = assay: Growth inhibition of human SR cells after 48 hrs; summary of the method: as §2
OVCAR-4 = assay: Growth inhibition of human OVCAR4 cells after 48 hrs; settings: OVCAR-4, 48 h; summary of the method: as §1
NCI-H522 = assay: Growth inhibition of human NCI-H522 cells after 48 hrs; settings: NCI-H522, 48 h; summary of the method: as §1
A549 = assay: Growth inhibition of human A549 cells after 48 hrs; settings: A549, 48 h; summary of the method: as §1
SK-OV-3 = assay: Growth inhibition of human SKOV3 cells after 48 hrs; settings: SK-OV-3, 48 h; summary of the method: as §2
786-0 = assay: Growth inhibition of human 786-0 cells after 48 hrs; settings: 786-0, 48 h; summary of the method: as §1
SF-539 = assay: Growth inhibition of human SF539 cells after 48 hrs; settings: SF-539, 48 h; summary of the method: as §1
K562 = assay: Growth inhibition of human K562 cells after 48 hrs; settings: K562, 48 h; summary of the method: as §1
SK-MEL-5 = assay: Growth inhibition of human SK-MEL5 cells after 48 hrs; settings: SK-MEL-5, 48 h; summary of the method: as §1
HCT-116 = assay: Growth inhibition of human HCT116 cells after 48 hrs; settings: HCT-116, 48 h; summary of the method: as §1
DU-145 = assay: Growth inhibition of human DU145 cells after 48 hrs; settings: DU-145, 48 h; summary of the method: as §1
SNB-19 = assay: Growth inhibition of human SNB19 cells after 48 hrs; settings: SNB-19, 48 h; summary of the method: as §2
UACC-62 = assay: Growth inhibition of human UACC62 cells after 48 hrs; settings: UACC-62, 48 h; summary of the method: as §2
MDA-MB-231 = assay: Growth inhibition of human MDA-MB-231 cells after 48 hrs; settings: MDA-MB-231, 48 h; summary of the method: as §1
PC-3 = assay: Growth inhibition of human PC3 cells after 48 hrs; settings: PC-3, 48 h; summary of the method: as §1
COLO 205 = assay: Growth inhibition of human COLO205 cells after 48 hrs; settings: COLO 205, 48 h; summary of the method: as §1
HOP-92 = assay: Growth inhibition of human HOP92 cells after 48 hrs; settings: HOP-92, 48 h; summary of the method: as §1
Malme-3M = assay: Growth inhibition of human MALME3M cells after 48 hrs; summary of the method: as §1
U-251 = assay: Growth inhibition of human U251 cells after 48 hrs; settings: U-251, 48 h; summary of the method: as §2
UO-31 = assay: Growth inhibition of human UO31 cells after 48 hrs; settings: UO-31, 48 h; summary of the method: as §2
HOP-62 = assay: Growth inhibition of human HOP62 cells after 48 hrs; settings: HOP-62, 48 h; summary of the method: as §1
OVCAR-3 = assay: Growth inhibition of human OVCAR-3 cells after 48 hrs; settings: OVCAR-3, 48 h; summary of the method: as §1
SF-268 [2] = assay: Growth inhibition of human SF268 cells after 48 hrs; settings: SF-268, 48 h; summary of the method: as §1
A498 = assay: Growth inhibition of human A498 cells after 48 hrs; settings: A498, 48 h; summary of the method: as §1
HCT-15 = assay: Growth inhibition of human HCT15 cells after 48 hrs; settings: HCT-15, 48 h; summary of the method: as §1
LOX IMVI = assay: Growth inhibition of human LOXIMVI cells after 48 hrs; summary of the method: as §1
[3] = Growth inhibition of human HS578T cells after 48 hrs; settings: Hs-578T; summary of the method: as §1
MCF7 [4] = assay: Growth inhibition of human MCF7 cells after 48 hrs; settings: MCF7, 48 h; summary of the method: as §1
TK-10 = assay: Growth inhibition of human TK10 cells after 48 hrs; settings: TK-10, 48 h; summary of the method: as §2
NCI-H23 = assay: Growth inhibition of human NCI-H23 cells after 48 hrs; settings: Homo sapiens, NCI-H23, 48 h; summary of the method: as §1
HCC 2998 = assay: Growth inhibition of human HCC2998 cells after 48 hrs; settings: HCC 2998, 48 h; summary of the method: as §1
HL-60 = assay: Growth inhibition of human HL60 cells after 48 hrs; settings: HL-60, 48 h; summary of the method: as §1
SK-MEL-2 = assay: Growth inhibition of human SK-MEL2 cells after 48 hrs; settings: SK-MEL-2, 48 h; summary of the method: as §1
NCI/ADR-RES = assay: Growth inhibition of human NCI/ADR-RES cells after 48 hrs; summary of the method: as §1
SF-295 = assay: Growth inhibition of human SF295 cells after 48 hrs; settings: SF-295, 48 h; summary of the method: as §1
SK-MEL-28 = assay: Growth inhibition of human SK-MEL28 cells after 48 hrs; settings: SK-MEL-28, 48 h; summary of the method: as §1
IGROV-1 = assay: Growth inhibition of human IGROV1 cells after 48 hrs; settings: IGROV-1, 48 h; summary of the method: as §1
SW-620 = assay: Growth inhibition of human SW620 cells after 48 hrs; settings: SW-620, 48 h; summary of the method: as §2
CCRF-CEM = assay: Growth inhibition of human CCRF-CEM cells after 48 hrs; summary of the method: as §1
ACHN = assay: Growth inhibition of human ACHN cells after 48 hrs; summary of the method: as §1
RPMI-8226 = assay: Growth inhibition of human RPMI8226 cells after 48 hrs; settings: RPMI-8226, 48 h; summary of the method: as §1
NCI-H226 = assay: Growth inhibition of human NCI-H226 cells after 48 hrs; settings: NCI-H226, 48 h; summary of the method: as §1
OVCAR-5 = assay: Growth inhibition of human OVCAR5 cells after 48 hrs; settings: OVCAR-5, 48 h; summary of the method: as §1
NCI-H322M = assay: Growth inhibition of human NCI-H322M cells after 48 hrs; summary of the method: as §1
SN12C = assay: Growth inhibition of human SN12C cells after 48 hrs; summary of the method: as §2
RXF 393 = assay: Growth inhibition of human RXF393 cells after 48 hrs; settings: RXF 393, 48 h; summary of the method: as §1
HT-29 = assay: Growth inhibition of human HT29 cells after 48 hrs; settings: HT-29, 48 h; summary of the method: as §1
MCF7 [5] = assay: Antitumor activity against human MCF7 cells at 0.1 mM after 48 hrs
Summary of the method: (§3)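 Prescreen run under the NCI Developmental Therapeutic Program. Agents were tested at a single concentration of 10^-4 M against a three-line panel (MCF7, NCI-H460, SF-268).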

NCI-H460 [6] = assay: Antitumor activity against human NCI-H460 cells at 0.1 mM after 48 hrs; summary of the method: as §3
SF-268 [7] = assay: Antitumor activity against human SF268 cells at 0.1 mM after 48 hrs; summary of the method: as §3

COC(=O)C(Cc1c[nH]cn1)NC(=O)CNC(=O)CCCn1c(=O)c2c3ccccc3n(C)c2n2nnc(-c3ccccc3)c12 (stereo not given)
> 100 µM: GI50 (OVCAR-8) | GI50 (UACC-257) | GI50 (CAKI-1) | GI50 (BT-549) | GI50 (EKVX) | GI50 (T47D) | GI50 (SNB-75) | GI50 (M14) | GI50 (MDA-MB-435) | GI50 (KM12) | GI50 (MOLT-4) | GI50 (NCI-H460 [1]) | GI50 (SR) | GI50 (OVCAR-4) | GI50 (NCI-H522) | GI50 (A549) | GI50 (SK-OV-3) | GI50 (786-0) | GI50 (SF-539) | GI50 (K562) | GI50 (SK-MEL-5) | GI50 (HCT-116) | GI50 (DU-145) | GI50 (SNB-19) | GI50 (UACC-62) | GI50 (MDA-MB-231) | GI50 (COLO 205) | GI50 (HOP-92) | GI50 (Malme-3M) | GI50 (U-251) | GI50 (UO-31) | GI50 (HOP-62) | GI50 (OVCAR-3) | GI50 (SF-268 [2]) | GI50 (A498) | GI50 (HCT-15) | GI50 (LOX IMVI) | GI50 [3] | GI50 (MCF7 [4]) | GI50 (TK-10) | GI50 (NCI-H23) | GI50 (HCC 2998) | GI50 (HL-60) | GI50 (SK-MEL-2) | GI50 (NCI/ADR-RES) | GI50 (SF-295) | GI50 (SK-MEL-28) | GI50 (SW-620) | GI50 (CCRF-CEM) | GI50 (ACHN) | GI50 (RPMI-8226) | GI50 (NCI-H226) | GI50 (OVCAR-5) | GI50 (NCI-H322M) | GI50 (SN12C) | GI50 (RXF 393) | GI50 (HT-29)
72.4 µM: GI50 (IGROV-1)
30.2 µM: GI50 (PC-3)

Cn1c2ccccc2c2c(=O)n(CCCC(=O)O)c3c(-c4ccccc4)nnn3c21
80%: Activity (MCF7 [5])
87%: Activity (SF-268 [7])
95%: Activity (NCI-H460 [6])

CCOC(=O)CCCn1c(=O)c2c3ccccc3n(C)c2n2nnc(-c3ccccc3)c12
95%: Activity (NCI-H460 [6])
110%: Activity (SF-268 [7])
114%: Activity (MCF7 [5])
